Active and inactive are the calls of the source. The rule behind the calls is not given here.
What was measured:
Prostacyclin receptor [1] = biological target: T1, Prostacyclin receptor (Homo sapiens, UniProt P43119); experiment: Ratio of IC50 for IP receptor in human primary platelets to EC50 for recombinant human IP receptor expressed in CHO-K1 cells; type: cell-based
[2] = Selectivity ratio of EC50 for recombinant rat IP receptor expressed in CHO-K1 cells to EC50 for recombinant human IP receptor expressed in CHO-K1 cells; type: cell-based
[3] = biological target: Prostaglandin E2 receptor EP2 subtype (Homo sapiens) (UniProt P43116); experiment: Agonist activity at recombinant human EP2 receptor expressed in CHO-K1 cells assessed as increase in intracellular cAMP level up to 10 uM after 1 hr incubation by HTRF method; type: functional, cell-based
Rattus norvegicus [4] = experiment: AUC (0 to infinity) in Sprague-Dawley rat at 10 mg/kg, po; type: ADME, organism-based; design: dose 10 mg/kg, route oral, time infinity; details: in vivo
Outline: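 Sprague-Dawley rats, single oral dose of 10.0 mg/kg; AUC0-inf from plasma concentrations.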

[5] = biological target: T2, Prostaglandin E2 receptor EP3 subtype (Homo sapiens, UniProt P43115); experiment: Agonist activity at recombinant human EP3v6 receptor expressed in melanophores assessed as induction of pigment redistribution up to 10 uM after 90 mins; details: 1.5 h
T2 sequence (P43115 whole entry): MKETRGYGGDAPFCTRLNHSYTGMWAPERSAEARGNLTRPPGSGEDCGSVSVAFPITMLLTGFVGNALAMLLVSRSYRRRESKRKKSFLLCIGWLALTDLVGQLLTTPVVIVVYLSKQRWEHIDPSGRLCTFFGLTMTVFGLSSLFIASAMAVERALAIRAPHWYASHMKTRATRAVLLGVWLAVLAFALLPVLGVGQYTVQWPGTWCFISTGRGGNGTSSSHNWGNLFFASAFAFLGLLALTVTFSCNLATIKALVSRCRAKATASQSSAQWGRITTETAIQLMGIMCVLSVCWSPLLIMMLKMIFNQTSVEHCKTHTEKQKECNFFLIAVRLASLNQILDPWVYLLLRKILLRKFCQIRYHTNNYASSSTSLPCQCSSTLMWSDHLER
Outline: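 Melanophores electroporated with 20 μg human EP3v6 plasmid per 400 μL cells, grown 48 h at 27 °C. Assay buffer 0.7× PBS pH 7.3 with 20 nM melatonin to aggregate pigment, 90 min at room temperature, 650 nm baseline; compounds added (10-point, 5-fold dilutions, top 10 μM final), 90 min room temperature, absorbance reread.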

[6] = Total clearance in Beagle dog at 0.2 mg/kg, iv; type: ADME, organism-based, Canis lupus familiaris; details: in vivo
[7] = Total clearance in Sprague-Dawley rat plasma at 2 mg/kg, iv or 10 mg/kg, po; type: ADME, organism-based
Rattus norvegicus [8] = experiment: Unbound Cmax in Sprague-Dawley rat at 10 mg/kg, po administered via gavage as single dose; type: ADME, organism-based; details: in vivo
[9] = Total clearance in cynomolgus monkey at 0.1 mg/kg, iv; type: ADME, organism-based, Macaca fascicularis; details: in vivo
[10] = biological target: Prostaglandin E2 receptor EP4 subtype (Homo sapiens) (UniProt P35408); experiment: Agonist activity at recombinant human EP4 receptor expressed in CHO-K1 cells assessed as increase in intracellular cAMP level up to 10 uM after 1 hr incubation by HTRF method; type: functional, cell-based
[11] = Drug metabolism in bile-duct cannulated rat bile assessed as 2-(2-(((1r,4r)-4-(((4-chlorophenyl)(phenyl)carbamoyloxy)methyl)cyclohexyl)methoxy)acetoxy)ethanesulfonic acid formation; type: ADME
Rattus norvegicus [12] = experiment: Inhibition of right ventricle hypertrophic response in Sprague-Dawley rat monocrotaline model of pulmonary arterial hypertension assessed as reduction of MCT-induced increase in ratio of right ventricular weight to left ventricle plus septum weight administered via oral gavage twice daily for 21 consecutive days starting 24 hrs after monocrotaline challenge; type: functional
Outline: (§1)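 Male rats given 60 mg/kg monocrotaline sc on day 1 (sham: saline) under 30 mg/kg ip pentobarbital; from next day for 20 days dosed by oral gavage twice daily at 10 or 30 mg/kg in 20% HPBCD in saline (vehicle control). Day 21: RV/(LV+S) weights; mPAP via catheter under 60 mg/kg pentobarbital (30 mg/kg group, n = 5); H&E lung sections, 5 animals/group.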

Plasma [13] = experiment: Drug uptake in bile-duct cannulated rat plasma; type: ADME, cell-free
[14] = Volume of distribution at steady state in cynomolgus monkey at 0.1 mg/kg, iv; type: ADME, organism-based, Macaca fascicularis; details: in vivo
[15] = Drug uptake in bile-duct cannulated rat bile; type: ADME; details: in vivo
[16] = Drug uptake in bile-duct cannulated rat urine; type: ADME; details: in vivo
Rattus norvegicus [17] = experiment: Cardioprotective effect in Sprague-Dawley rat monocrotaline model of pulmonary arterial hypertension assessed as reduction of MCT-induced increase of pulmonary arterial pressue at 30 mg/kg administered via oral gavage twice daily for 21 consecutive days starting 24 hrs after monocrotaline challenge; type: functional, organism-based; outline: as §1
Rattus norvegicus [18] = experiment: Inhibition of hypertrophic response in Sprague-Dawley rat monocrotaline model of pulmonary arterial hypertension assessed as reduction of MCT-induced increase in pulmonary vessel wall thickness at 30 mg/kg administered via oral gavage twice daily for 21 consecutive days starting 24 hrs after monocrotaline challenge by morphometric analysis; type: functional, organism-based; outline: as §1
Plasma [19] = experiment: Drug metabolism in bile-duct cannulated rat plasma assessed as 2-(((1r,4r)-4-(((4-chlorophenyl)(4-hydroxyphenyl)carbamoyloxy)methyl)cyclohexyl)methoxy)acetic acid formation; type: ADME, cell-free
[20] = Volume of distribution at steady state in Beagle dog at 0.2 mg/kg, iv; type: ADME, organism-based, Canis lupus familiaris; details: in vivo
Plasma [21] = experiment: Drug metabolism in bile-duct cannulated rat plasma assessed as 2-(2-(((1r,4r)-4-(((4-chlorophenyl)(4-hydroxyphenyl)carbamoyloxy)methyl)cyclohexyl)methoxy)acetoxy)ethanesulfonic acid formation; type: ADME, cell-free
[22] = Volume of distribution at steady state in Sprague-Dawley rat at 2 mg/kg, iv or 10 mg/kg, po; type: ADME, organism-based; details: in vivo
Plasma [23] = experiment: Drug level in bile-duct cannulated rat plasma treated with 2-(((1r,4r)-4-(((4-chlorophenyl)(phenyl)carbamoyloxy)methyl)cyclohexyl)methoxy)acetic acid; type: ADME, cell-free
[24] = Half life in human microsomes; type: ADME, Microsome
Prostacyclin receptor [25] = biological target: T1, Prostacyclin receptor; experiment: Intrinsic activity at recombinant human IP receptor expressed in CHO-K1 cells assessed as increase in intracellular cAMP level at 10 uM after 1 hr incubation by HTRF method relative to iloprost; type: functional, cell-based
Outline: (§2)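 Stably transfected CHO-K1 clones with receptor expression kept minimal to avoid receptor reserve. Cells at 200 000/mL in PBS with 1 mM IBMX and 0.2% BSA. 10-point 5-fold dilution series, top 10 μM, tested in triplicate plates, 1 h at room temperature. HTRF cAMP read by time-resolved fluorescence.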

[26] = biological target: T3, Prostaglandin D2 receptor (Homo sapiens) (UniProt Q13258); experiment: Intrinsic activity at recombinant human DP1 receptor expressed in CHO-K1 cells assessed as increase in intracellular cAMP level after 1 hr incubation by HTRF method relative to prostaglandin D2; type: functional, cell-based
T3 sequence (whole entry): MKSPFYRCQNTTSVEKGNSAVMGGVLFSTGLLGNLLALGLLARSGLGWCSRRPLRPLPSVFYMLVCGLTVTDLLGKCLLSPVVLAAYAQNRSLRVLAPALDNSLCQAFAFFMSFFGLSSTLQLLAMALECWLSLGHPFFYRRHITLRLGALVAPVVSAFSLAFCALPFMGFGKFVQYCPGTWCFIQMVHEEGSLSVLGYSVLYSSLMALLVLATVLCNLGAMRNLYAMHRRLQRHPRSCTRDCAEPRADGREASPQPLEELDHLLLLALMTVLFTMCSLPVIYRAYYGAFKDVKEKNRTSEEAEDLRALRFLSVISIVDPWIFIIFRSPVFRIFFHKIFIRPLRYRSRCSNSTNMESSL
Outline: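 CHO-K1 clonal line stably expressing DP1 at minimal level; HTRF cAMP assay, 1 h incubation at room temperature, time-resolved fluorescence read-out.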

[27] = Half life in rat microsomes; type: ADME, Microsome
[28] = biological target: Prostacyclin receptor (Rattus norvegicus) (UniProt P43253); experiment: Intrinsic activity at recombinant rat IP receptor expressed in CHO-K1 cells assessed as increase in intracellular cAMP level at 10 uM after 1 hr incubation by HTRF method relative to iloprost; type: functional, cell-based; outline: as §2
Prostacyclin receptor (Rattus norvegicus), sequence (P43253 whole entry): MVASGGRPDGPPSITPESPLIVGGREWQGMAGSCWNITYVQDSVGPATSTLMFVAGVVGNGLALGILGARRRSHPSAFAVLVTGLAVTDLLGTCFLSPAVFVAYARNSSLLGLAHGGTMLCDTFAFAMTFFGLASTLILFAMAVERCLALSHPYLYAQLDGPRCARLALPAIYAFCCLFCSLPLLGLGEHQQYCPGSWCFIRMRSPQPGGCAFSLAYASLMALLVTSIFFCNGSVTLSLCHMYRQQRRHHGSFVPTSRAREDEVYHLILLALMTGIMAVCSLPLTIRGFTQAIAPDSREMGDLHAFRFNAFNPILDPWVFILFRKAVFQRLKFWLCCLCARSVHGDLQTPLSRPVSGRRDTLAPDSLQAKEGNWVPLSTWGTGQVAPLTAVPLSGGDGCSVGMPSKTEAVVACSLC

T1 sequence (P43119 whole entry): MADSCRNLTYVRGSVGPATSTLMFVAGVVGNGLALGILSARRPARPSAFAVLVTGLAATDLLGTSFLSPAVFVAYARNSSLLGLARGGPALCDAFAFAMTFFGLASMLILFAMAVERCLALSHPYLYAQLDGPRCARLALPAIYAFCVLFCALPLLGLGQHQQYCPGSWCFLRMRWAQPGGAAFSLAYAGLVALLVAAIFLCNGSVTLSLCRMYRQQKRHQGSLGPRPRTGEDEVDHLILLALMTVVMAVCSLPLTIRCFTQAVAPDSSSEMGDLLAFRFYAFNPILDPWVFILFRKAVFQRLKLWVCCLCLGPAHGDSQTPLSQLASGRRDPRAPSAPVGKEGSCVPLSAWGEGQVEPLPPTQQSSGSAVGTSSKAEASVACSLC
Prostaglandin E2 receptor EP2 subtype (Homo sapiens), sequence (P43116 whole entry): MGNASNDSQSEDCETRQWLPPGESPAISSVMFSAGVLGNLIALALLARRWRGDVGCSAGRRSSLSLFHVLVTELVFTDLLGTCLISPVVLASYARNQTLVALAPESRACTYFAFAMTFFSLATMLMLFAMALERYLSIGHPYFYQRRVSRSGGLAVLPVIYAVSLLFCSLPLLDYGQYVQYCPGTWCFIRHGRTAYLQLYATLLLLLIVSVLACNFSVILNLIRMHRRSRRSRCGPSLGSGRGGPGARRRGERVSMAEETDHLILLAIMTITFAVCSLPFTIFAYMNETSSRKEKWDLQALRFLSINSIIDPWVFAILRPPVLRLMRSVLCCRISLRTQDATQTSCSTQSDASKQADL
Prostaglandin E2 receptor EP4 subtype (Homo sapiens), sequence (P35408 whole entry): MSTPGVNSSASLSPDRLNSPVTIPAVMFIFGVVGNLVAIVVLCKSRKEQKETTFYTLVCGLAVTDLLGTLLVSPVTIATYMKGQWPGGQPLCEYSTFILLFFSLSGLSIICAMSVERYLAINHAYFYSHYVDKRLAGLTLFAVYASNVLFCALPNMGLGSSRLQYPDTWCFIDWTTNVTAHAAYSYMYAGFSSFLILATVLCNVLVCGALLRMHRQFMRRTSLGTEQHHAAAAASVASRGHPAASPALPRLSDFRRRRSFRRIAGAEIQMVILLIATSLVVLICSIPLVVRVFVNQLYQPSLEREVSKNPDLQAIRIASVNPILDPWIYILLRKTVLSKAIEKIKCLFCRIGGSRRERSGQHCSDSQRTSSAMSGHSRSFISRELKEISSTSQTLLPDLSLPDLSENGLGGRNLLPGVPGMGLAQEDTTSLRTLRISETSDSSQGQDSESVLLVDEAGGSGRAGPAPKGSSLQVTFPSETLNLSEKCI

COc1ccc(N(C(=O)OC[C@H]2CC[C@H](COCC(=O)O)CC2)c2cccc(F)c2)cc1
Ratio IC50/EC50 (Prostacyclin receptor [1]): 2 to 10 | Ratio EC50 [2]: 10 to 30

O=C(O)COC[C@H]1CC[C@H](COC(=O)N(c2ccccc2)c2ccccc2)CC1
Ratio IC50/EC50 (Prostacyclin receptor [1]): 2 to 10 | Ratio EC50 [2]: 10 to 30

O=C(O)COC[C@H]1CC[C@@H](COC(=O)N(c2ccccc2)c2cccc(F)c2)CC1
Ratio IC50/EC50 (Prostacyclin receptor [1]): 2 to 10 | Ratio EC50 [2]: 10 to 30

O=C(O)COC[C@H]1CC[C@H](COC(=O)N(c2ccccc2)c2ccc(Cl)cc2)CC1
Activity [3]: inactive | AUC (Rattus norvegicus [4]): 14.6 µg·h/mL | Activity [5]: Active | clearance [6]: 3.37 mL/min/kg | clearance [7]: 7.12 mL/min/kg | fCmax (Rattus norvegicus [8]): 100 nM | clearance [9]: 14.7 mL/min/kg | Activity [10]: inactive | Drug metabolism [11]: Metabolite_Detected | inhibition (Rattus norvegicus [12]): Dose-dependent effect | Drug uptake (Plasma [13]): Active | Vd [14]: 10.1 L/kg | Drug uptake [15]: Active | Drug uptake [16]: Active | Activity (Rattus norvegicus [17]): Active | inhibition (Rattus norvegicus [18]): Active | Drug metabolism (Plasma [19]): Metabolite_Detected | Vd [20]: 0.308 L/kg | Drug metabolism (Plasma [21]): Metabolite_Detected

COc1cccc(N(C(=O)OC[C@H]2CC[C@H](COCC(=O)O)CC2)c2ccccc2)c1
AUC (Rattus norvegicus [4]): 1.9 µg·h/mL | Ratio IC50/EC50 (Prostacyclin receptor [1]): 2 to 10 | Vd [22]: 6.3 L/kg | Ratio EC50 [2]: 10 to 30

O=C(O)COC[C@H]1CC[C@H](COC(=O)N(c2ccccc2)c2ccc(Cl)c(F)c2)CC1
AUC (Rattus norvegicus [4]): 2.6 µg·h/mL | clearance [7]: 13.3 mL/min/kg | Ratio IC50/EC50 (Prostacyclin receptor [1]): 2 to 10 | Vd [22]: 3.5 L/kg | Ratio EC50 [2]: 10 to 30

O=C(O)COC[C@H]1CC[C@@H](COC(=O)N(c2ccccc2)c2ccccc2)CC1
Ratio IC50/EC50 (Prostacyclin receptor [1]): 2 to 10 | Ratio EC50 [2]: 10 to 30

O=C(O)COC[C@H]1CC[C@H](COC(=O)N(c2ccc(O)cc2)c2ccc(Cl)cc2)CC1
Drug metabolism (Plasma [23]): Metabolite_Detected

COc1ccc(N(C(=O)OC[C@H]2CC[C@@H](COCC(=O)O)CC2)c2ccccc2)cc1
Ratio IC50/EC50 (Prostacyclin receptor [1]): 2 to 10 | Ratio EC50 [2]: 10 to 30

O=C(O)COC[C@H]1CC[C@H](COC(=O)N(c2ccc(Cl)cc2)c2cccc(F)c2)CC1
Ratio IC50/EC50 (Prostacyclin receptor [1]): 2 to 10 | Ratio EC50 [2]: 10 to 30

Cc1ccc(N(C(=O)OC[C@H]2CC[C@H](COCC(=O)O)CC2)c2ccccc2)cc1
Ratio IC50/EC50 (Prostacyclin receptor [1]): 2 to 10 | Ratio EC50 [2]: 10 to 30

O=C(O)COC[C@H]1CC[C@@H](COC(=O)N(c2ccccc2)c2cccc(Cl)c2)CC1
half-life [24]: > 60 min | Intrinsic activity (Prostacyclin receptor [25]): 80% | Intrinsic activity [26]: 30% | half-life [27]: > 60 min | Intrinsic activity [28]: 88%
